Consider four compounds from ChEMBL document CHEMBL2074309, “The drug transporter P-glycoprotein limits oral absorption and brain entry of HIV-1 protease inhibitors” (J Clin Invest, 1998).

Series [1] has as its target T1, ATP-dependent translocase ABCB1 (Homo sapiens, UniProt P08183). The experiment in a line: TP_TRANSPORTER: inhibition of Saquinavir transepithelial transport (basal to apical) (Saquinavir: 5 uM, PSC-833: 1 uM) in Caco-2 cells. The class given is functional, cell-based. The conditions noted are these: caco-2, 1 µM. An outline of the steps:
(§1)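 Caco-2 monolayers on 0.4 µm polycarbonate Transwell filters, plated at 10^5 cells/12-mm well, used on day 4; wells with resistance ≥200 Ω (blank-corrected) used. […] Radioactivity reaching apical side sampled at 1, 2, 3, 4 h, expressed as % of added; mean ± SE, ≥3 experiments.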
In general terms: Passage across Caco-2 layers is used to estimate intestinal permeability.

Series [2] has as its target T1, ATP-dependent translocase ABCB1. Put plainly: TP_TRANSPORTER: inhibition of Indinavir transepithelial transport (basal to apical) (Indinavir: 5 uM, PSC-833: 1 uM) in Caco-2 cells. Particulars: caco-2, 1 µM. The format is functional, cell-based. Put shortly: as §1
Series [3] shares this target. Put plainly: TP_TRANSPORTER: inhibition of Nelfinavir transepithelial transport (basal to apical) (Nrlfinavir: 5 uM, PSC-833: 1 uM) in Caco-2 cells. The format is functional, cell-based. Particulars: caco-2, 1 µM. An outline of the steps:
as §1

For series [4] the target is unchanged. Put plainly: TP_TRANSPORTER: transepithelial transport (basal to apical) in MDR1-expressing LLC-PK1 cells. The class given is functional, cell-based. Particulars: pig. Put shortly:
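L-MDR1 cells (LLC-PK1 expressing MDR1) plated at 4×10^5 cells/12-mm well on 3.0 µm polycarbonate Transwell filters, used day 4; resistance ≥200 Ω after blank correction. Serum-free Optimem; [14C]-drug 5 µM added to basal compartment, apical radioactivity sampled at 1, 2, 3, 4 h by scintillation, given as % of total added; parental LLC-PK1 run alongside; mean ± SE, ≥3 experiments.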

Series [5] has as its target ATP-dependent translocase ABCB1 (Mus musculus, UniProt P21447). Put plainly: TP_TRANSPORTER: increase in brain concentration in mdr1a(-/-) mouse. Particulars: in vivo. The format is functional, organism-based. Put shortly: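 Male mdr1a(-/-) (FVB/TacBR-[KO]mdr1aN7) and matched mdr1a(+/+) FVB/NTacBR mice, 6–12 wk, three per group. [14C]-drug (indinavir 1.5 mg/kg, nelfinavir 3 mg/kg, saquinavir 2 mg/kg) in ethanol/0.9% saline, given i.v. into tail vein over 10 min. At 4 h, isoflurane anesthesia, orbital exsanguination, brain homogenized in 4% BSA. Total radioactivity by scintillation; value is (-/-)/(+/+) ratio of brain levels.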

Each structure is given as a SMILES string.

T1 sequence (P08183 whole entry): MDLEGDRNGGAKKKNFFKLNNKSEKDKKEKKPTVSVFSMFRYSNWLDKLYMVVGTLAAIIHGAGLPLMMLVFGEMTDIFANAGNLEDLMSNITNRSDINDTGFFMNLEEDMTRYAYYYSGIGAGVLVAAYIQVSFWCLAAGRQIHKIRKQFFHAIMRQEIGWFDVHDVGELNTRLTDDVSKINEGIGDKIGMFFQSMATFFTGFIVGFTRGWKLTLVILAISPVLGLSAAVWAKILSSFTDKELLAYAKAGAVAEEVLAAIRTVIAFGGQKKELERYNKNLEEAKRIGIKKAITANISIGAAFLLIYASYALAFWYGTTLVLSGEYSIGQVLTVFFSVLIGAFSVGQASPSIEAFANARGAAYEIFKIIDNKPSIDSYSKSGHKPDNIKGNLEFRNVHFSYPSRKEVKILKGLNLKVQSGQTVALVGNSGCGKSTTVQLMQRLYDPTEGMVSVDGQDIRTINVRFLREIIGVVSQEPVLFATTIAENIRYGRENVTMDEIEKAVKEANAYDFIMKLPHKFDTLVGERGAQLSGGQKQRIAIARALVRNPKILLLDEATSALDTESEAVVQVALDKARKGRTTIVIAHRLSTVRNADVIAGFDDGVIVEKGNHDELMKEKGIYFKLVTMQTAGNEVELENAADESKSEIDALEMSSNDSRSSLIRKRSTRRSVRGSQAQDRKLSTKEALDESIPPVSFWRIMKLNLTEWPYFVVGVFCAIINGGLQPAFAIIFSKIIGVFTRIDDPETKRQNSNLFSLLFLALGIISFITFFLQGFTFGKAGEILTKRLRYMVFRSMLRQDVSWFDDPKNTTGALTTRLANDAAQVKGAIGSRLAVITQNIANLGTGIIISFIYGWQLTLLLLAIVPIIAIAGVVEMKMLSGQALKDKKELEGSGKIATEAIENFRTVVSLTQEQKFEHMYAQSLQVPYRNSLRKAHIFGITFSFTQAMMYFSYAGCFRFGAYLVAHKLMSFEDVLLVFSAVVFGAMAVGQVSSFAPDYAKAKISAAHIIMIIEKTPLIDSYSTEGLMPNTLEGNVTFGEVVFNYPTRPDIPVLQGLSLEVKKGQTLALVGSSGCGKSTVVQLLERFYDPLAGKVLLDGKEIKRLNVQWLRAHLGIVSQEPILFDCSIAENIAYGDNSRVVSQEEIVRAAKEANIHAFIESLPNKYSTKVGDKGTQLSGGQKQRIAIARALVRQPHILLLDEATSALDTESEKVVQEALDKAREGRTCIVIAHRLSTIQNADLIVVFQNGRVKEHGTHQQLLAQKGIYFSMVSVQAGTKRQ
ATP-dependent translocase ABCB1 (Mus musculus, UniProt P21447), sequence (P21447 whole entry): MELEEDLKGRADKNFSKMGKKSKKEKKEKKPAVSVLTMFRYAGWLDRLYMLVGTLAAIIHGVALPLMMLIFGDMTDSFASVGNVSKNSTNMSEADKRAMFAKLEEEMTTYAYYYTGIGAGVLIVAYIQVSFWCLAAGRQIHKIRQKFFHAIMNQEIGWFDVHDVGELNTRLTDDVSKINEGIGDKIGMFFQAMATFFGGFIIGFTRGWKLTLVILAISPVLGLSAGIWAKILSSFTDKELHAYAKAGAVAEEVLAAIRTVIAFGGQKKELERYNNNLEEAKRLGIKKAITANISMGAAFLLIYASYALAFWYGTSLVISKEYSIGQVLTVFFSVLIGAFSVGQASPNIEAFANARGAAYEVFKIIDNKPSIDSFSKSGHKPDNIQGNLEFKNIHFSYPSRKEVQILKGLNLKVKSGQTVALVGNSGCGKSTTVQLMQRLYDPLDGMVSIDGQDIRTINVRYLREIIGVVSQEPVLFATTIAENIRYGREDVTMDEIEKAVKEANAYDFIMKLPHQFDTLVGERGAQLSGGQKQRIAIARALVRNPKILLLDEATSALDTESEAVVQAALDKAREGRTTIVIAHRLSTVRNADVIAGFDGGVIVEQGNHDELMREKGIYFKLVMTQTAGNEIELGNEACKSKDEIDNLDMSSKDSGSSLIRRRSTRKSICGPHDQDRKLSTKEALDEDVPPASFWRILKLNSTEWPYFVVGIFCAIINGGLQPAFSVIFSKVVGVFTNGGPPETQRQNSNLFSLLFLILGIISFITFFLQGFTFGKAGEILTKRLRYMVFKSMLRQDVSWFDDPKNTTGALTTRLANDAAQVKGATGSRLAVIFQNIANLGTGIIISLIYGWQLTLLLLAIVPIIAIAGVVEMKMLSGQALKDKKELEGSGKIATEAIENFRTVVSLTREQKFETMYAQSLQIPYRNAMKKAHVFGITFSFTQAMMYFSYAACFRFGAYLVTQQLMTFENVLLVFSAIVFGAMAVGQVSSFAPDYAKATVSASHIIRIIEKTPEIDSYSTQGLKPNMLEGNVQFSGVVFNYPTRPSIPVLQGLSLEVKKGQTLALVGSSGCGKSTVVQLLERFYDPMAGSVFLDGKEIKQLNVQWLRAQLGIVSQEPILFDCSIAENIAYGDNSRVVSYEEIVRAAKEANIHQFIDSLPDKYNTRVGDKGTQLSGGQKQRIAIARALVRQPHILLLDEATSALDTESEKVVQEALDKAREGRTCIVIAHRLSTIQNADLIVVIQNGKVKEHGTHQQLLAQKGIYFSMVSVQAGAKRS

For the compound `C/C=C/C[C@@H](C)C(=O)[C@H]1C(=O)N[C@@H](C(C)C)C(=O)N(C)CC(=O)N(C)[C@@H](CC(C)C)C(=O)N[C@@H](C(C)C)C(=O)N(C)[C@@H](CC(C)C)C(=O)N[C@@H](C)C(=O)N[C@H](C)C(=O)N(C)[C@@H](CC(C)C)C(=O)N(C)[C@@H](CC(C)C)C(=O)N(C)[C@@H](C(C)C)C(=O)N1C` [VALSPODAR], the Activity result in series [1], in series [2] and in series [3] was “inhibitor [+]” in each case.
As for `Cc1c(O)cccc1C(=O)N[C@@H](CSc1ccccc1)[C@H](O)CN1C[C@H]2CCCC[C@H]2C[C@H]1C(=O)NC(C)(C)C`, the Activity entry in series [4] and in series [5] was “substrate [+]” throughout.
Turning to `CC(C)(C)NC(=O)[C@@H]1CN(Cc2cccnc2)CCN1C[C@@H](O)C[C@@H](Cc1ccccc1)C(=O)N[C@H]1c2ccccc2C[C@H]1O.O`, the Activity result in series [4] and in series [5] was “substrate [+]” each time.
Regarding `CC(C)(C)NC(=O)[C@@H]1C[C@@H]2CCCC[C@@H]2CN1C[C@@H](O)[C@H](Cc1ccccc1)NC(=O)[C@H](CC(N)=O)NC(=O)c1ccc2ccccc2n1`, the Activity entry in series [5] is “substrate [+]”.
